{"source": "paper PMC7616001", "about": "(Journal of medicinal chemistry, 2022)", "key": {"[1]": {"test_system": "HeLa cells", "assay": "Intracellular distribution between nucleus and cytoplasm, ICP-MS", "assay_type": "cell-based, human", "conditions": "10 μM, 24 h exposure", "summary_of_the_method": "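5 × 10^6 HeLa per 100 mm plate, grown overnight. Exposed 24 h to 10 μM test compound, with 10 μM cisplatin as comparator. PBS‑washed, trypsinised, counted. Nuclear and cytoplasmic fractions isolated with a commercial kit. Protein measured by BCA assay, metal by ICP‑MS. Three experiments of ≥3 replicates.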"}, "[2]": {"test_system": "mitochondria of HeLa cells", "assay": "Metal content in isolated mitochondria, ICP-MS", "assay_type": "cell-based, human", "conditions": "20 μM, 24 h"}, "[3]": {"assay": "Cyclic voltammetry", "assay_type": "physicochemical", "conditions": "acetonitrile, 0.1 M NEt4BF4"}, "[4]": {"test_system": "O2•− radicals in HeLa cells", "assay": "Flow cytometric quantification of superoxide radicals with DHE probe", "assay_type": "cell-based, human", "conditions": "10 μM, 4 h", "summary_of_the_method": "(§1)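 HeLa seeded at 0.75 × 10^6 cells per six‑well plate well, grown overnight, then treated 4 h at 10 μM. Cells trypsinised, washed with ice‑cold PBS and spun at 1200 rpm, 5 min, 4 °C. Probe‑stained cells analysed by flow cytometry, approximately 20,000 cells per sample.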"}, "[5]": {"test_system": "MEF-Bax/Bak^+/+ and MEF-Bax/Bak^−/− cell lines", "assay": "Cytotoxicity in MEF-Bax/Bak+/+ versus MEF-Bax/Bak−/− cells", "assay_type": "cell-based, murine"}, "[6]": {"test_system": "zebrafish embryos", "assay": "Zebrafish embryo toxicity and viability analysis", "assay_type": "in vivo, zebrafish (Danio rerio)", "summary_of_the_method": "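Wild‑type embryos, ten per 5 mL E3. Test compound at final 20, 30 or 40 μM, diluted from a 5 mM DMSO stock; DMSO vehicle at 10 μL/mL. Exposure from 26 hpf to 72 hpf at 28 °C, then scored for viability and morphology.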"}, "[7]": {"test_system": "IRE1α, ATF6, p-elF2α, unfolded proteins in HeLa cells", "assay": "Western blot of polyubiquitinated proteins and ER-stress marker proteins", "assay_type": "cell-based, human", "conditions": "24 h", "summary_of_the_method": "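HeLa cells, about 2 × 10^6 at 80–90% confluency, were treated for 24 h with test compound at 10, 20 or 40 μM, with celastrol as positive control. RIPA lysates with protease inhibitors were heated in Laemmli buffer (90 °C, 10 min), resolved on 10/12% SDS-PAGE and transferred to PVDF. Membranes were blocked in 2% milk and probed overnight at 4 °C with primary antibodies (1:1000), then with HRP secondary antibodies.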"}, "[8]": {"assay": "Stability in DMSO and aqueous media by 1H NMR", "assay_type": "physicochemical", "conditions": "up to 48 h", "summary_of_the_method": "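About 2 mM test compound in DMSO-d6 was mixed with 666 mM NaCl in D2O to give 100 mM NaCl final in DMSO/D2O (85/15, v/v). 1H NMR spectra were recorded at regular intervals up to 48 h.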"}, "[9]": {"test_system": "HeLa cells", "assay": "Whole cell uptake by ICP-MS", "assay_type": "cell-based, human", "conditions": "10 μM", "summary_of_the_method": "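2 × 10^6 cells per 60 mm plate, grown overnight. Incubated 4 h in fresh medium containing 10 μM test compound. Washed three times with PBS, detached with trypsin and counted for per‑cell metal uptake.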"}, "[10]": {"test_system": "HeLa", "assay": "MTT assay, 72 h continuous exposure, HeLa cells", "assay_type": "cell-based, human", "summary_of_the_method": "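Ovarian lines grown in RPMI with 10% FBS and 1% penicillin/streptomycin; A2780Cis kept on 2 μM cisplatin 3 days each week. HeLa grown in DMEM with the same supplements. 3 × 10^3 cells/well, overnight, then serial dilutions of DMSO stocks (final DMSO ≤0.1%); cisplatin stock in PBS. 72 h continuous exposure, MTT 0.5 mg/mL 3 h, formazan in DMSO, A570 normalised to untreated. IC50 from curves; ≥3 independent experiments.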"}, "[11]": {"test_system": "HO• radicals in HeLa cells", "assay": "Flow cytometric quantification of hydroxyl radicals with HPF probe", "assay_type": "cell-based, human", "conditions": "10 μM, 4 h", "summary_of_the_method": "as §1"}, "[12]": {"test_system": "HeLa cells", "assay": "Trypan blue dye exclusion cell proliferation assay", "assay_type": "cell-based, human", "summary_of_the_method": "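HeLa seeded in 24‑well plates. Next day, some wells trypsinised, stained with trypan blue and live cells counted by hemocytometer as the 0 h value. Remaining wells left untreated or dosed at various concentrations. Viable cells counted at 24, 48, 72, 96 and 120 h and plotted against time.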"}, "[13]": {"test_system": "A2780", "assay": "72 h crystal violet", "assay_type": "cell-based, human", "conditions": "read-out: IC50 (CV assay) A2780; 72 h CV assay", "summary_of_the_method": "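Seeding and dosing as for MTT: 3 × 10^3 cells/well, overnight, final DMSO ≤0.1%, 72 h exposure. Wells washed with PBS and fixed in 4% paraformaldehyde for 15 min. Crystal violet stained, dried, dissolved in 96% ethanol and A570 read. IC50 derived from dose–response curves.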"}, "[14]": {"test_system": "PARP, p53, cleaved caspase 3 in HeLa cells", "assay": "Western blot of apoptosis-related marker proteins", "assay_type": "cell-based, human", "conditions": "24 h", "summary_of_the_method": "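~2 million HeLa per 60 mm dish, grown to 80–90% confluency, treated 24 h at 10, 20 or 40 μM. Lysed in RIPA buffer with protease inhibitors. Membranes blocked with 2% skim milk in 0.1% Tween 20 for 30 min. Primary antibody 1:1000 overnight at 4 °C; HRP secondary antibody.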"}}, "note": "“Also recorded” adds a separate entry of the source."}
{"smiles": "Cc1ccc(C(C)C)cc1.O=C(C=C([O-])C(F)(F)F)[c-]1cccc1.[Cl-].[Fe+2].[Ru+2].c1cc[cH-]c1", "note": "[Compound 1, [(η^6-p-cymene)Ru(1,1,1-trifluoro-4-oxo-4-ferrocenyl-but-2-en-2-olate)Cl]]", "values": [{"measurement": "metal content in nuclear fraction relative to cytoplasmic fraction", "setting": "[1]", "value": "~ 2.5 times"}, {"measurement": "Ru in mitochondria relative to Pt in mitochondria of cisplatin-treated cells", "setting": "[2]", "value": "~ 4 fold"}, {"measurement": "oxidation potential (vs Fc^+/0)", "setting": "[3]", "value": 321, "unit": "mV"}, {"measurement": "level of O2•− radicals relative to untreated control", "setting": "[4]", "value": "~ 19 fold"}, {"measurement": "IC50 in MEF-Bax/Bak^−/− compared to MEF-Bax/Bak^+/+ cells", "setting": "[5]", "value": "statistically similar"}, {"measurement": "morphology / visible toxic effects on embryos", "setting": "[6]; 72 hpf, up to 40 μM", "value": "morphologically indistinguishable from untreated control embryos; also recorded: did not show any visible toxic effects"}, {"measurement": "animal viability at 72 hpf", "setting": "[6]; treated at 26 hpf, even at 40 μM dose", "value": 100, "unit": "%"}, {"measurement": "unfolded (polyubiquitinated) proteins", "setting": "[7]; 10-40 μM", "value": "dose-dependent upregulation of unfolded proteins"}, {"measurement": "IRE1α and ATF6 levels", "setting": "[7]", "value": "significant upregulation of both IRE1α and ATF6"}, {"measurement": "p-elF2α level (PERK arm)", "setting": "[7]", "value": "did not increase the level of the downstream protein p-elF2α"}, {"measurement": "stability in DMSO", "setting": "[8]", "value": "no change was detected in the ^1H NMR spectrum up to 48 h"}, {"measurement": "stability in DMSO-d6/D2O containing 100 mM NaCl", "setting": "[8]", "value": "no significant spectral changes were observed up to 48 h"}, {"measurement": "fold higher accumulation than 3", "setting": "[9]; 4 h", "value": 3.5, "unit": "fold"}, {"measurement": "times lower cellular accumulation compared to 4", "setting": "[9]; 4 h", "value": 1.6, "unit": "times"}, {"measurement": "whole cell uptake", "setting": "[9]; 4 h", "value": "57 ± 9.7", "unit": "pmol/10^6 cells"}, {"measurement": "whole cell uptake", "setting": "[9]; 4 h exposure", "value": "57.0 ± 9.7", "unit": "picomole Ru/10^6 cells"}, {"measurement": "fold higher potency compared to oxaliplatin", "setting": "[10]; HeLa cells, 72 h MTT", "value": 1.6, "unit": "fold"}, {"measurement": "IC50", "setting": "[10]; read-out: IC50 HeLa, 72 h continuous exposure, MTT assay", "value": "1.3 ± 0.3", "unit": "µM"}, {"measurement": "level of HO• radicals relative to untreated control", "setting": "[11]", "value": "~ 7 fold"}, {"measurement": "effect on number of viable cells", "setting": "[12]; 5 and 10 μM", "value": "time-dependent antiproliferative effect"}, {"measurement": "effect on number of viable cells", "setting": "[12]; 20 and 40 μM", "value": "exerted antitumor activity by killing cells"}, {"measurement": "IC50", "setting": "[13]", "value": "7.2 ± 0.3", "unit": "µM"}, {"measurement": "apoptosis markers (PARP cleavage, p53, cleaved caspase 3)", "setting": "[14]; cisplatin 10 μM, 1 at 1/4 × IC50 to IC50", "value": "none of these apoptosis markers were upregulated"}, {"measurement": "PARP level", "setting": "[14]; western blot", "value": "significant upregulation of PARP"}]}
